For data set [1], the system named is Mycobacteroides abscessus. The experiment in a line: Antimycobacterial activity against Mycobacterium abscessus ATCC 19977 after 8 days by resazurin microtiter based colorimetric assay. Particulars: ATCC 19977, 192 h. Format: functional. The essentials:
(§1)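 Resazurin microtiter plate MIC, read by visual scan for growth, in Mueller Hinton II broth. Strains include clinical isolates of M. abscessus complex, M. chelonae, M. avium, M. intracellulare, M. xenopi, P. aeruginosa PAO-1 and S. aureus ATCC 25923.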
In general terms: Resazurin is reduced to fluorescent resorufin, in cell work by metabolically active cells.

In data set [2] the test system is Mycobacteroides abscessus. The experiment in a line: Antimycobacterial activity against Mycobacterium abscessus isolate DCI 21 after 8 days by resazurin microtiter based colorimetric assay. It counts as functional. Particulars: isolate DCI 21, 192 h. A digest of the protocol:
as §1

Data set [3] in a line: Antimycobacterial activity against Mycobacterium massiliense isolate CIP108297 after 8 days by resazurin microtiter based colorimetric assay. Format: functional, Mycobacterium abscessus subsp. massiliense. As to conditions: Mycobacteroides abscessus, isolate CIP108297, 192 h. A digest of the protocol: as §1
Data set [4] can be described thus: Antimycobacterial activity against Mycobacterium massiliense isolate CRM0019 after 8 days by resazurin microtiter based colorimetric assay. It counts as functional, Mycobacterium abscessus subsp. massiliense. Particulars: Mycobacteroides abscessus, isolate CRM0019, 192 h. The essentials:
as §1

Data set [5] is described as follows: Antimycobacterial activity against Mycobacterium bolletii ATCC 14472 after 8 days by resazurin microtiter based colorimetric assay. As to conditions: Mycobacteroides abscessus, ATCC 14472, 192 h. Format: functional. A digest of the protocol:
as §1

For the next data set, the system named is Mycobacteroides chelonae. In words: Antimycobacterial activity against Mycobacterium chelonae ATCC 35752 after 8 days by resazurin microtiter based colorimetric assay. Format: functional. As to conditions: ATCC 35752, 192 h. The essentials: as §1
For data set [6], the system named is Mycobacterium tuberculosis. The experiment in a line: Antimycobacterial activity against Mycobacterium tuberculosis H37Rv MC2-6206 after 8 days by resazurin microtiter based colorimetric assay. As to conditions: H37Rv MC2-6206, 192 h. It counts as functional. The essentials: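 MIC was measured by resazurin microtiter colorimetric assay with visual growth scoring. Medium was 7H9-ADC–0.05% tyloxapol with 0.2% casaminoacids, 48 µg/ml pantothenate and 50 µg/ml L-leucine.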

The subject of data set [7] is Mycolicibacterium smegmatis. The experiment in a line: Antimycobacterial activity against Mycobacterium smegmatis isolate MC2 155 after 8 days by resazurin microtiter based colorimetric assay. It counts as functional. Particulars: str. MC2 155, 192 h.
Another data set has as its system Mycobacterium avium. The experiment in a line: Antimycobacterial activity against Mycobacterium avium isolate 104 after 8 days by resazurin microtiter based colorimetric assay. It counts as functional. As to conditions: isolate 104, 192 h. A digest of the protocol:
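M. avium 104 MICs were read by resazurin microtiter colorimetric assay in 96-well plates, with growth scored visually, in Mueller Hinton II medium.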

The subject of data set [8] is Mycobacterium avium-intracellulare. The experiment in a line: Antimycobacterial activity against Mycobacterium avium-intracellulare isolate 1956 after 8 days by resazurin microtiter based colorimetric assay. Format: functional. Particulars: isolate 1956, 192 h. A digest of the protocol:
as §1

In a further data set the test system is Mycobacterium xenopi. The experiment in a line: Antimycobacterial activity against wild type Mycobacterium xenopi isolate 4042 after 8 days by resazurin microtiter based colorimetric assay. Format: functional. As to conditions: isolate 4042, 192 h. A digest of the protocol:
as §1

Another data set concerns Pseudomonas aeruginosa. The experiment in a line: Antibacterial activity against Pseudomonas aeruginosa PAO1 after 8 days by resazurin microtiter based colorimetric assay. Format: functional. As to conditions: PAO1, 192 h. A digest of the protocol:
as §1

The test system of a further data set is Staphylococcus aureus. In words: Antibacterial activity against Staphylococcus aureus ATCC 25923 after 8 days by resazurin microtiter based colorimetric assay. Format: functional. Particulars: ATCC 25923, 192 h. The essentials: as §1
Data set [9] relates to Mycobacteroides abscessus. The experiment in a line: Bactericidal activity against Mycobacterium abscessus after 8 days by resazurin microtiter based colorimetric assay. It counts as functional. A digest of the protocol:
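MBC90 found by subculturing from the MIC wells onto 7H11 agar. Value is the lowest concentration cutting CFU by 90% versus the inoculum.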

Data set [10] can be described thus: Cytotoxicity against human THP1 cells assessed as reduction in cell viability after 3 days by CellTiter-Glo based luminescence assay. As to conditions: THP-1 cells, read-out: TD50. A digest of the protocol:
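THP-1 cells in complete RPMI, made macrophage-like with 80 nM PMA overnight at 37°C, 5% CO2, then seeded and cultured 24 h. Cells got 10-point DMSO serial dilutions (top 50 µM, final DMSO 0.5%) for 3 days, with staurosporine as control. Viability read by CellTiter-Glo luminescence. IC50 (50% viability) came from a Levenberg–Marquardt curve fit.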

The nature of data set [11]: Selectivity index, ratio of TD50 for human THP1 cells to MIC for Mycobacterium abscessus isolate DCI 21. Particulars: THP-1 cells, read-out: Selectivity Index. It counts as toxicity. The essentials:
(§2)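 Ratio of THP-1 cytotoxicity to resazurin-assay MIC. Cytotoxicity: THP-1 cells were differentiated with 80 nM PMA overnight, plated for 24 h, then given 10-point DMSO dilutions (top 50 μM, 0.5% final DMSO) for 3 days at 37°C, 5% CO₂. ATP luminescence was read, with a staurosporine control. IC₅₀ = concentration giving 50% viability, from a Levenberg–Marquardt curve fit.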

Data set [12] is described as follows: Selectivity index, ratio of TD50 for human THP1 cells to MIC for Mycobacterium massiliense isolate CRM0019. It counts as toxicity. Particulars: THP-1 cells, read-out: Selectivity Index. A digest of the protocol: as §2
Data set [13] can be described thus: Selectivity index, ratio of TD50 for human THP1 cells to MIC for Mycobacterium bolletii ATCC 14472. Format: toxicity. As to conditions: THP-1 cells, read-out: Selectivity Index. The essentials: as §2
Data set [14] in a line: Selectivity index, ratio of TD50 for human THP1 cells to MIC for Mycobacterium chelonae ATCC 35752. Format: toxicity. As to conditions: THP-1 cells, read-out: Selectivity Index. The essentials:
as §2

Data set [15] in a line: Selectivity index, ratio of TD50 for human THP1 cells to MIC for Mycobacterium tuberculosis H37Rv MC2-6206. Format: toxicity. Particulars: THP-1 cells, read-out: Selectivity Index. The essentials: as §2
The test system of data set [16] is Mycobacterium abscessus subsp. massiliense. The experiment in a line: Inhibition of MmpL3 in Mycobacterium massiliense isolate 1513 assessed as reduction in trehalose monomycolate by measuring decrease in mycolic acid transfer to cell envelope after 16 hrs using [1,2-14C]acetate labeled compounds by TLC analysis. A digest of the protocol:
(§3)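 Lipids were run on TLC in CHCl3:CH3OH:H2O 20:4:0.5. Cell wall-bound MAMEs were run in n-hexane:ethyl acetate 95:5, developed three times. Phosphorimaging read-out gave TMM/TDM ratios and MAME radioactivity relative to untreated control.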

The test system is the same in data set [17]. The experiment in a line: Inhibition of MmpL3 in Mycobacterium massiliense isolate 1513 assessed as reduction in arabinogalactan after 16 hrs using [1,2-14C]acetate labeled compounds by TLC analysis. A digest of the protocol: as §3
Data set [18] has the same test system. The experiment in a line: Inhibition of MmpL3 in Mycobacterium massiliense isolate 1513 assessed as reduction in trehalose dimycolate after 16 hrs using [1,2-14C]acetate labeled compounds by TLC analysis. A digest of the protocol:
as §3

In brackets after ≈: the same amount, converted by molar mass.

By MIC is commonly meant the least concentration at which growth counts as inhibited. A higher MIC goes with a need for much substance.

With `C[C@@H]1[C@H]2C[C@@H](C[C@H]1NC(=O)c1cc3ccccc3[nH]1)C2(C)C`, the MIC in data set [1] was 0.12 µg/mL (≈ 0.405 µM); in [2] it was 0.5 µg/mL (≈ 1.69 µM); in data set [3], 0.06 µg/mL (≈ 0.202 µM); in data set [4], 0.06 µg/mL (≈ 0.202 µM); in data set [5], 0.12 µg/mL (≈ 0.405 µM); against Mycobacteroides chelonae, less than 0.06 µg/mL. In addition, the minimum inhibitory concentration (MIC) in data set [6] is 0.05 µg/mL (≈ 0.169 µM); in data set [7], 0.78 µg/mL (≈ 2.63 µM); in the data set with Mycobacterium avium, 8 µg/mL (≈ 27 µM); in data set [8], 8 µg/mL (≈ 27 µM); in the data set on Mycobacterium xenopi, 0.5 to 1 µg/mL (≈ 1.69 to 3.37 µM); against Pseudomonas aeruginosa, more than 160 µg/mL. In the data set on Staphylococcus aureus, this compound displayed an MIC of 40 µg/mL (≈ 135 µM). In data set [9], this compound registered an MBC90 of 0.06 µg/mL (≈ 0.202 µM). In addition, the CC50 at 72 h in data set [10] is 11.3 µg/mL (≈ 38.1 µM). In addition, the selectivity ratio in data set [11] is 22.6; in [12], 188; in data set [13], 92; in [14], more than 188; in [15], 226. In addition, the inhibition result in [16], in data set [17] and in [18] was “Dose-dependent effect” throughout.
